ChEMBL document CHEMBL4406880, “Design, synthesis, and bioactivity of dihydropyrimidine derivatives as kinesin spindle protein inhibitors” (Bioorg Med Chem, 2019)

Experiments:
A498 = assay: Growth inhibition of human A498 cells assessed as growth percentage at 10 uM incubated for 48 hrs by sulforhodamine B assay relative to control; assay type: functional; conditions: A498, 48 h, read-out: Activity
In short: (§1)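 NCI-60 one-dose screen: cells in RPMI 1640 with 5% FBS and 2 mM L-glutamine, plated at 5,000–40,000 cells/well and preincubated 24 h at 37 °C, 5% CO2. Compound is added from a DMSO stock to a final 10 µM and incubated 48 h. Cells are TCA-fixed and stained with sulforhodamine B, read at 515 nm. Output is % growth versus untreated control, with a time-zero plate.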

CAKI-1 = assay: Growth inhibition of human Caki1 cells assessed as growth percentage at 10 uM incubated for 48 hrs by sulforhodamine B assay relative to control; assay type: functional; conditions: CAKI-1, 48 h, read-out: Activity; in short: as §1
NCI-H226 = assay: Growth inhibition of human NCI-H226 cells assessed as growth percentage at 10 uM incubated for 48 hrs by sulforhodamine B assay relative to control; assay type: functional; conditions: NCI-H226, 48 h, read-out: Activity
In short: (§2)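 NCI-60 one-dose screen. Cells in RPMI 1640 with 5% FBS and 2 mM L-glutamine, seeded at 5,000–40,000 cells/well according to doubling time, and preincubated overnight at 37 °C, 5% CO2. A time-zero plate was TCA-fixed at drug addition. Compound from DMSO stock, final 10 µM, 48 h; DMSO vehicle controls. Fixation with TCA, 10% final (16% for suspension cells). SRB stain, Tris solubilization, A515. Result given as % growth versus untreated cells.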

MDA-MB-435 [1] = assay: Induction of apoptosis in human MDA-MB-435 cells assessed as active caspase 9 level incubated for 2 hrs by ELISA (reference value: 1); assay type: functional
In short: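 Caspase-9 was measured by human ELISA on cell lysates, with samples in duplicate. Samples were incubated with detection antibody for 2 h at room temperature. This was followed by 1 h with anti-rabbit IgG-HRP and 10 min with TMB substrate. After a stop solution, absorbance was read at 450 nm.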

[2] = Growth inhibition of human HEK293 cells assessed as cell viability at 100 ug incubated for 48 hrs by MTT assay relative to control; assay type: cell-based; conditions: read-out: Activity
[3] = Growth inhibition of human HEK293 cells assessed as cell viability at 25 ug incubated for 48 hrs by MTT assay relative to control; assay type: cell-based; conditions: read-out: Activity
KM12 [4] = assay: Growth inhibition of human KM12 cells assessed as growth percentage at 10 uM incubated for 48 hrs by sulforhodamine B assay relative to control; assay type: functional; conditions: KM12, 48 h, read-out: Activity; in short: as §2
[5] = Inhibition of kinesin (unknown origin) assessed as reduction in ATPase activity using microtubule as substrate measured for 5 to mins; design: species or system Homo sapiens
DU-145 = assay: Growth inhibition of human DU145 cells assessed as growth percentage at 10 uM incubated for 48 hrs by sulforhodamine B assay relative to control; assay type: functional; conditions: DU-145, 48 h, read-out: Activity; in short: as §1
[6] = Growth inhibition of human HEK293 cells assessed as cell viability at 6.25 ug incubated for 48 hrs by MTT assay relative to control; assay type: cell-based; conditions: read-out: Activity
HEK293 = assay: Growth inhibition of human HEK293 cells assessed as cell viability incubated for 48 hrs by MTT assay; assay type: cell-based; design: unit not given here
In short: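 HEK 293 normal-cell growth inhibition; measured in triplicate, IC50 reported as mean ± SD.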

[7] = Growth inhibition of human HEK293 cells assessed as cell viability at 1.56 ug incubated for 48 hrs by MTT assay relative to control; assay type: cell-based; conditions: read-out: Activity
MDA-MB-435 [8] = assay: Induction of apoptosis in human MDA-MB-435 cells assessed as active caspase 3 level incubated for 2 hrs by ELISA (reference value: 1); assay type: functional
In short: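 Active caspase-3 was measured by human sandwich ELISA. Samples were incubated on the plate for 2 h at room temperature. This was followed by 1 h with detection antibody, 30 min with anti-rabbit IgG-HRP, and 30 min with chromogen, with all steps at room temperature. Absorbance was read at 450 nm, and levels were read from a standard curve.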

OVCAR-3 = assay: Growth inhibition of human OVCAR3 cells assessed as growth percentage at 10 uM incubated for 48 hrs by sulforhodamine B assay relative to control; assay type: functional; conditions: OVCAR-3, 48 h, read-out: Activity; in short: as §2
HCT-116 = assay: Growth inhibition of human HCT116 cells assessed as growth percentage at 10 uM incubated for 48 hrs by sulforhodamine B assay relative to control; assay type: functional; conditions: HCT-116, 48 h, read-out: Activity; in short: as §1
HOP-62 = assay: Growth inhibition of human HOP62 cells assessed as growth percentage at 10 uM incubated for 48 hrs by sulforhodamine B assay relative to control; assay type: functional; conditions: HOP-62, 48 h, read-out: Activity; in short: as §2
[9] = Growth inhibition of human HEK293 cells assessed as cell viability at 0.39 ug incubated for 48 hrs by MTT assay relative to control; assay type: cell-based; conditions: read-out: Activity
OVCAR-5 = assay: Growth inhibition of human OVCAR5 cells assessed as growth percentage at 10 uM incubated for 48 hrs by sulforhodamine B assay relative to control; assay type: functional; conditions: OVCAR-5, 48 h, read-out: Activity
In short: (§3)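 NCI-60 single-dose screen. Cells were grown in RPMI 1640 with 5% FBS and 2 mM L-glutamine and plated at 5,000–40,000 cells/well. After an overnight preincubation at 37 °C in 5% CO2, compound was added at a final 10 µM from a DMSO stock, with DMSO/PBS controls. After 48 h, cells were TCA-fixed and stained with 0.4% SRB, and absorbance was read at 515 nm. Growth is given as a percentage of untreated control.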

SNB-75 [10] = assay: Growth inhibition of human SNB75 cells assessed as growth percentage at 10 uM incubated for 48 hrs by sulforhodamine B assay relative to control; assay type: functional; conditions: SNB-75, 48 h, read-out: Activity; in short: as §3
NCI-H322M = assay: Growth inhibition of human NCI-H322M cells assessed as cell viability at 0.1 uM incubated for 48 hrs by sulforhodamine B assay; assay type: functional; conditions: read-out: Activity
LOX IMVI [11] = assay: Growth inhibition of human LOXIMVI cells assessed as cell viability at 0.001 uM incubated for 48 hrs by sulforhodamine B assay relative to control; assay type: functional; conditions: read-out: Activity
KM12 [12] = assay: Growth inhibition of human KM12 cells assessed as cell viability at 0.1 uM incubated for 48 hrs by sulforhodamine B assay; assay type: functional; conditions: KM12, 48 h, read-out: Activity
LOX IMVI [13] = assay: Growth inhibition of human LOXIMVI cells assessed as cell viability at 1 uM incubated for 48 hrs by sulforhodamine B assay; assay type: functional; conditions: read-out: Activity
SNB-75 [14] = assay: Growth inhibition of human SNB75 cells incubated for 48 hrs by sulforhodamine B assay; assay type: functional; conditions: SNB-75, 48 h
In short: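 NCI-60 five-dose SRB assay. Cells were exposed for 48 h to tenfold dilutions of 0.01, 0.1, 1, 10 and 100 µM, in RPMI 1640 with 5% FBS. Plates fixed with TCA at the time of drug addition served as the time-zero reference. GI50 is the concentration giving a 50% reduction in net growth. TGI is total growth inhibition. LC50 is a net 50% loss of the initial cells.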

Row | Structure (SMILES) | growth at 10 µM (A498) | growth at 10 µM (CAKI-1) | growth at 10 µM (NCI-H226) | fold change (FC) (MDA-MB-435 [1]) | viability at 48 h, 100 ug [2] | viability at 48 h, 25 ug [3] | growth at 10 µM (KM12 [4]) | IC50 [5] | growth at 10 µM (DU-145) | viability at 48 h, 6.25 ug [6] | IC50 (HEK293) | viability at 48 h, 1.56 ug [7] | fold change (FC) (MDA-MB-435 [8]) | growth at 10 µM (OVCAR-3) | growth at 10 µM (HCT-116) | growth at 10 µM (HOP-62) | viability at 48 h, 0.39 ug [9] | growth at 10 µM (OVCAR-5) | growth at 10 µM (SNB-75 [10]) | further results
1 | CC(=O)N1C(=S)NC(C)=C(C(=O)OCc2ccccc2)C1c1ccc2c(c1)OCO2 (racemic) | 92% | 92.4% | 96.3% | 18.79 | 41.4% | 50% | 71.1% | 3.86 µM | 95% | 61.3% | 27.99 | 69.3% | 7.9 | 104% | 41.4% | 75.5% | 76.2% | 107% | 80.4% | 
2 | CC(=O)C1=C(C)Nc2nc3ccccc3n2C1c1ccc2c(c1)OCO2 (racemic) | 112% | 88.3% | 103% |  | 36.6% | 48.6% | 96.4% | 14.1 µM | 109% | 59% | 19.3 | 70.7% |  | 105% | 98.9% | 94.7% | 77.4% | 113% | 88.2% | 
3 | CC1=C(C(=O)OCc2ccccc2)C(c2ccc3c(c2)OCO3)n2c(nc3ccccc32)N1 (racemic) |  | 24 to 34.3% | 58 to 58.2% | 12.43 | 36% | 47.2% | 15 to 17.3% | 4.36 µM | 49 to 53.5% | 58.7% | 16.75 | 67.2% | 6.83 |  | 18.8 to 25% | 36 to 44.2% | 77.6% | 53 to 64.4% |  | viability at 0.1 µM (NCI-H322M): 99%; viability at 0.001 µM (LOX IMVI [11]): 93%; viability at 0.1 µM (KM12 [12]): 86%; viability at 1 µM (LOX IMVI [13]): 35%; GI50 (SNB-75 [14]; read-out: GI50): 0.22 µM; LC50 (concentration giving 50% net loss of initial cells) (SNB-75 [14]; read-out: LC50): > 100 µM; TGI (SNB-75 [14]; read-out: TGI): 0.8 µM; GI50 (SNB-75 [14]; read-out: pGI50 (converted)): 0.214 µM; LC50 (concentration giving 50% net loss of initial cells) (SNB-75 [14]; read-out: pLC50 (converted)): > 100 µM; TGI (SNB-75 [14]; read-out: pTGI (converted)): 0.794 µM
